Compound activity: PubChem BioAssay, several laboratories
Shown are actives, neighbours in structure and some others; about 2.3% of the full set was active somewhere.
TRPC6 inh = mouse TRPC6 channel inhibition | B-score at 10 µM | HEK293-TRPC6, membrane potential dye, ACh-evoked depolarization; stronger effect = lower value | Q61143 | 1.1% of 310,000 active;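 active = B-score under library mean minus 3 SD, initial fluorescence not abnormally high, positive integrated signal ratio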;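 also: B-score derived from integrated fluorescence ratio over the kinetic read; more negative B-score means stronger inhibition of depolarization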
FID counter = fluorescent intercalator displacement, NS3 helicase counter-screen; DNA fluorescent intercalator displacement, fluorescence; inhibition, % at 7.9 µM; 0.17% of 290,000 active; in the data active = inhibition above about 37%;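 also: 0% = vehicle and 100% = reference compound; higher means more ethidium bromide displaced from hairpin DNA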
TRPC6 activator = activators of mouse TRPC6 channel; Q61143; HEK293-TRPC6 membrane potential dye fluorescence; stronger effect = higher value; B-score at 10 µM; 0.13% of 310,000 active; AID 2550;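 active = B-score of the integrated fluorescence ratio above library mean plus 3 SD, and starting fluorescence ratio within library mean plus 5 SD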;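 also: higher score means more depolarization so channel activation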
TRPC4 block = TRPC4 (mouse) channel inhibition | HEK293 TRPC4beta/mu-opioid, DAMGO-evoked Fluo4 calcium flux; stronger effect = lower value | B-score at 10 µM | 0.39% of 300,000 active | AID 2247;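 active = B-score over 3 SD under the library average, no early fluorescence shift, positive overall ratio signal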
Target sequence (Q9QUQ5 whole entry, looked up): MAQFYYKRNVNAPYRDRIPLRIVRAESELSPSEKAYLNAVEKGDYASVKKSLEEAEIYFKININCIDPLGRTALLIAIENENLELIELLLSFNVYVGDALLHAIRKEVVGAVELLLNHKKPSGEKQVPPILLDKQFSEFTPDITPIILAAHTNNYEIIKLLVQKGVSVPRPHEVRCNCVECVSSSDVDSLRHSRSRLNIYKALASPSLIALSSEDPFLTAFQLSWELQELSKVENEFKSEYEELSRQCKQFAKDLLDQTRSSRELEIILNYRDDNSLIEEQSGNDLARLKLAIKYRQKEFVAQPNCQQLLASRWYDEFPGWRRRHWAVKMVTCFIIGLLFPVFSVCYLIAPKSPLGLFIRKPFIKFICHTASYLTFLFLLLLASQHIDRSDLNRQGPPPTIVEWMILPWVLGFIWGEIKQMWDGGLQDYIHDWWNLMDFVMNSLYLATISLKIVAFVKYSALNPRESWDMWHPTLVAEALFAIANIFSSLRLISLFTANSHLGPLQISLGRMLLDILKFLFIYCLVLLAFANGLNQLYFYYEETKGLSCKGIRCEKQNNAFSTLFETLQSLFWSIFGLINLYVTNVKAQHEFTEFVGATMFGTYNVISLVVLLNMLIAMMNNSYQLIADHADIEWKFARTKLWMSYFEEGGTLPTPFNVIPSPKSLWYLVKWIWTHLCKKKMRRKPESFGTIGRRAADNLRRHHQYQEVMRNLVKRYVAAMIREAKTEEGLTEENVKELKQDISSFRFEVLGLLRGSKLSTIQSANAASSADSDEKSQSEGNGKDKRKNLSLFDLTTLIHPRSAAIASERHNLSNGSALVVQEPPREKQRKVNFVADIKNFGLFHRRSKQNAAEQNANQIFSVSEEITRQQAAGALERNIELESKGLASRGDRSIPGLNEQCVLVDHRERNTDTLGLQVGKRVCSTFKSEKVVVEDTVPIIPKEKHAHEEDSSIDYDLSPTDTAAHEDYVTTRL
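System: stable TRPC4beta/mu-opioid receptor HEK293 cells; Dosing: single-point compound dosing; Measured by: Fluo4 Ca2+ flux fluorescence; Read-out basis: per-well B score of integrated baseline-normalized Fluo4 ratio.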
TRPC4 act = activators of mouse TRPC4 channel; Q9QUQ5; HEK293 TRPC4beta/mu-opioid, Fluo4 calcium fluorescence; stronger effect = higher value; B-score at 10 µM; 0.49% of 310,000 active;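 active = B-score above 5 SD of library B-scores, and initial fluorescence ratio not above library mean plus 5 SD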;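 also: positive B-score marks a calcium rise read as TRPC4 activation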
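Assay system: HEK293 stable line with TRPC4beta plus mu-opioid receptor; schedule: 45 min room-temperature Fluo4 loading, 110 s read; technique: kinetic Fluo4 calcium fluorescence; evaluation: integrated baseline-normalised fluorescence ratio, converted to per-well B score; controls: buffer (low) and maximal DAMGO (high)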
TRPC4 PAM = allosteric potentiators of mouse TRPC4 channel; Q9QUQ5; HEK293 TRPC4beta/mu-opioid, DAMGO EC20, Fluo-4 Ca2+ flux; stronger effect = higher value; B-score at 10 µM; 0.42% of 310,000 active;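 active = B-score of calcium response area above 5 SD of library B-scores, with initial fluorescence ratio within 5 SD of library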;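 also: B-score of integrated fluorescence ratio over time as area under calcium response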
An asterisk follows results filed as active; i = inactive; . = no result given.

SMILES	TRPC6 inh	FID counter	TRPC6 activator	TRPC4 block	TRPC4 act	TRPC4 PAM
CCOC(=O)CN1C(=O)S/C(=C/c2ccc(N3CCCCC3)o2)C1=O	i	-3.0	i	i	i	i
Cc1ccc(C)c(CN2CCC(CNC(=O)CCc3nnc4ccc(N5CCCCC5)nn34)CC2)c1	i	13.1	i	i	126*	i
CCOC(=O)N1CCC(NC(=O)Cc2ccccc2)CC1	i	-6.1	i	i	i	i
Cc1onc(-c2ccccc2)c1C(=O)NC(=S)NNC(=O)c1ccco1	i	-11.1	i	i	84*	i
COC(=O)c1c(NC(=O)c2ccc(S(=O)(=O)N3CCOCC3)cc2)sc2c1CCN(C)C2	.	22.9	.	.	.	.
COc1ccc(C2Nc3ccccc3C(=O)N2Cc2ccco2)cc1COc1ccc(NC(C)=O)cc1 (configuration not stated)	i	-23.8	i	i	110*	i
CC(C)c1ccccc1OCCCCCN1CCOCC1	i	.	i	i	i	13*
Cc1c(N2C(=O)/C(=C\C3CC=CCC3)SC2=S)c(=O)n(-c2ccccc2)n1C (configuration not stated)	i	-9.1	i	i	i	17*
COCCN(C(=O)CSc1nc2ccc(Cl)cc2[nH]1)c1c(N)n(Cc2ccccc2)c(=O)[nH]c1=O	i	-32.2	i	-5*	i	i
COc1ccc(/C=N/Nc2nc3ccccc3s2)cc1O	i	-0.5	i	i	i	16*
CCCCOc1ccc(OCCNC(=O)c2ccco2)cc1	i	-27.0	i	i	i	i
O=C(N/N=C\c1ccc(Cl)s1)C1COc2ccccc2O1 (configuration not stated)	i	-10.9	i	i	70*	i
Cc1cccc(C)c1NC(=O)C1C2C=CC(C2)C1C(=O)O (configuration not stated)	i	-0.6	i	i	i	i
COCCNCC(O)CON=C1c2ccccc2-c2ccccc21 (configuration not stated)	i	16.0	i	i	55*	i
O=C(O)C1C2C=CC(C2)C1C(=O)N1CCN(C/C=C/c2ccccc2)CC1 (configuration not stated)	i	1.3	i	i	84*	i
CCOc1cccc2sc(N(CCCN(C)C)C(=O)c3ccc(S(=O)(=O)N(CC)Cc4ccccc4)cc3)nc12	i	37.3*	i	i	i	i
O=C(O)c1nc(NCCc2ccccc2)ncc1Cl	i	5.2	i	i	i	i
O=C(c1ccccc1NS(=O)(=O)c1ccc(Br)cc1)N1CCOCC1	i	-16.4	i	i	i	i
CCOc1ccc(NC(=O)CCNS(=O)(=O)c2ccc3c(c2)CC(C)N3C(C)=O)cc1 (configuration not stated)	i	-26.1	i	i	i	i
CCN(CC)CCOC(=O)c1ccc(NC(=O)CCCN2C(=O)/C(=C/c3cccs3)SC2=S)cc1	i	44.0*	i	i	i	i
CC(C)CN(C(=O)C1CC1)c1c(N)n(Cc2ccccc2)c(=O)[nH]c1=O	i	.	i	i	i	31*
CCCn1ncc(CN2CCC(C(=O)Nc3cccc(-c4cccc(F)c4)c3)CC2)c1C	i	44.3*	i	i	i	i
CN(C)CCn1c(=S)[nH]c2ccccc2c1=O	i	-1.8	i	i	i	11*
O=[N+]([O-])c1ccc(O)c(C2=NNC(c3ccccc3F)C2)c1 (configuration not stated)	i	-1.7	i	-6*	101*	i
O=C1CC(NS(=O)(=O)c2cccs2)CN1c1ccc(Cl)cc1 (configuration not stated)	i	.	i	i	i	i
SMILES	TRPC6 inh	FID counter	TRPC6 activator	TRPC4 block	TRPC4 act	TRPC4 PAM
CCc1ccc(CNC(=O)C2CCC(=O)N(CCc3ccc(Cl)cc3)C2)nc1 (configuration not stated)	i	-30.8	i	i	i	i
Cc1ccc(C)c(S(=O)(=O)N2CCN(C(=O)CCc3nc4ccccc4c(=O)[nH]3)CC2)c1	i	.	i	i	194*	i
CN(C)CCCN1c2ccccc2CCc2ccc(Cl)cc21	i	20.2	i	i	i	i
COc1ccc(/C=N/Nc2cc(C)nc(-n3nc(C)cc3C)n2)cc1	i	-17.8	i	i	i	19*
CC(C)C1=Nc2cccc3cccc(c23)N1	i	6.3	i	-6*	i	i
CCOC(=O)COc1ccc(S(=O)(=O)Nc2ccc3c(c2)OCO3)cc1	i	48.0*	i	i	i	i
CCCCCCc1c(O)nc(SCCN(C)C)[nH]c1=O	i	-0.8	i	i	65*	i
Cc1ccc(S(=O)(=O)N(CC(=O)Nc2cccc(C)c2C)C(=O)N2CCN(C)CC2)cc1	i	.	i	i	i	i
Cc1nc(NCC(c2ccccc2)N(C)C)c2c(C)c(C)sc2n1 (configuration not stated)	i	8.8	i	i	267*	i
Cc1ccc(-c2nc(CS(=O)(=O)CC(=O)NCCCN(Cc3ccccc3)C(C)C)c(C)o2)cc1	i	37.1*	i	i	i	i
Cc1ccc(NC(=O)CNC(=O)c2ccco2)nc1	i	-0.9	i	i	i	i
Cc1ccnc(NS(=O)(=O)c2ccc(CC(C)C)cc2)c1	i	-11.0	i	i	i	13*
COc1ccc(CNC(=O)C2CCCN2C(=O)NCc2ccccc2)cc1 (configuration not stated)	i	-5.4	i	i	i	i
Cc1ccccc1-c1nc(CS(=O)(=O)CC(=O)NCCCN2CC(C)CC(C)C2)c(C)o1 (configuration not stated)	i	37.2*	i	i	66*	i
CCOC(=O)c1c(C)[nH]c(C(=O)NCCc2ccc(OC)c(OC)c2)c1C	i	-32.7	i	i	i	i
Cc1cccc(C)c1N1CCc2cn[nH]c21	i	-2.4	i	-6*	i	i
CCCCCCSc1cc(-c2nc3ccc(C)cn3c2NCc2ccccc2)ccc1OC	i	.	i	i	i	i
CCCCCc1c(O)nc(SCCN(CC)CC)[nH]c1=O	i	2.0	i	i	46*	i
CCOc1ccc(/C=C2\SC(=S)N(C(C(=O)O)c3ccccc3)C2=O)cc1OC (configuration not stated)	i	-23.6	i	i	i	i
COc1ccccc1OCC(=O)Nc1ccc(Cl)cc1	i	-9.1	i	-7*	i	i
Cc1cc(N2CCOCC2)nc2ccccc12	i	-0.7	i	i	i	i
